Data reported in PubChem BioAssay.
Calls of active or inactive are those of the source.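 The calls were made as follows, unless noted: active = a full or partial loss of lipid-probe fluorescence in the fish gall bladder, intestine or both, judged by eye; inactive = no fluorescence loss, or compound toxic to the fish.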

Legend:
[1] = inhibitors of TNFa-induced NFkB p65 translocation, primary screen, imaging, HUVEC, MLSMR starter and 10KST1 sets (AID 438;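 active = inhibition above 20% together with a positive visual image hit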;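 also: compound added about 3h40 before a 20 min TNFalpha stimulation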;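 as to inhibition: signal is the nuclear over cytoplasmic p65 intensity ratio per well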); conditions: HUVEC TNFa-induced p65 nuclear translocation; cell count: measured here: nuclei count (cytotoxicity indicator), at 2.08 µM; inhibition: at 2 µM, stronger effect = higher value, 0% TNFa-plus-vehicle, 100% no-TNFa wells
[2] = endothelial E-selectin expression blockers – imaging, HUVEC, immunofluorescence, MLSMR starter and 10KST1 sets, primary screen (AID 487;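 active = visually confirmed hit in the image check and inhibition above 20%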;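 as to inhibition: signal is fraction of cell area covered by stained E-selectin grains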;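 as to nuclei count: 100% = median nuclei count of all wells on the same plate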); conditions: HUVEC TNFalpha-induced E-selectin immunofluorescence imaging, at 2 µM; inhibition: stronger effect = higher value; nuclei count: measured here: cell number, toxicity
[3] = Primary imaging screen for DUSP6 inhibitors that restore phospho-Erk in transfected HeLa cells, chemical complementation (AID 609;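 active = compounds giving at least 50% inhibition in the cell-based MKP-3 phosphatase rescue imaging test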;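 as to inhibition: phospho-Erk level distribution per well compared with pooled transfected vehicle control wells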); conditions: HeLa MKP-3 transfected, phospho-Erk imaging KS statistic, at 10 µM, cells stimulated with TPA for 15 min
[4] = molecular target: Dual specificity protein phosphatase 6 (Homo sapiens) (UniProt Q16828); experiment: as above; conditions: HeLa MKP-3 transfected, phospho-Erk imaging KS statistic; at 10 µM; stronger effect = higher value; cells stimulated with TPA for 15 min
Sequence of Dual specificity protein phosphatase 6 (Homo sapiens) (Q16828 whole entry, looked up): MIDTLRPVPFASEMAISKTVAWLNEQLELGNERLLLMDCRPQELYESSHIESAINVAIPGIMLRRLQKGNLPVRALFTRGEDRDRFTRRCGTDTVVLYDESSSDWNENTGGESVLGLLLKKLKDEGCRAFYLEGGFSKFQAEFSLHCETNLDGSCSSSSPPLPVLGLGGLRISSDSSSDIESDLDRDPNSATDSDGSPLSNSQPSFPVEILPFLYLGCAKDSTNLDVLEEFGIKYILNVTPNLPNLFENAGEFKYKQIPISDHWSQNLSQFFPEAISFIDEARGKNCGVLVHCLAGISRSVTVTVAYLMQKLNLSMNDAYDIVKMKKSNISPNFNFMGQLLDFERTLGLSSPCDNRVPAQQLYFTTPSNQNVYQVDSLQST

[5] = molecular target: Voltage-gated potassium channel subunit beta-2 (Rattus norvegicus) (UniProt P62483); experiment: inhibitors of rat Kvbeta2 reductase activity – biochemical, NADPH fluorescence, primary screen (AID 622;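 active = fluorescence slope higher than the sample average by over 3 SD, cut at about -0.22 in these data, passing the limit was not always enough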;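 also: slope of raw intensity against log time taken from 70 to 1610 s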); conditions: recombinant KvBeta, 4-cyanobenzaldehyde reduction, at 10 µM, stronger effect = higher value
Sequence of Voltage-gated potassium channel subunit beta-2 (Rattus norvegicus) (P62483 whole entry, looked up): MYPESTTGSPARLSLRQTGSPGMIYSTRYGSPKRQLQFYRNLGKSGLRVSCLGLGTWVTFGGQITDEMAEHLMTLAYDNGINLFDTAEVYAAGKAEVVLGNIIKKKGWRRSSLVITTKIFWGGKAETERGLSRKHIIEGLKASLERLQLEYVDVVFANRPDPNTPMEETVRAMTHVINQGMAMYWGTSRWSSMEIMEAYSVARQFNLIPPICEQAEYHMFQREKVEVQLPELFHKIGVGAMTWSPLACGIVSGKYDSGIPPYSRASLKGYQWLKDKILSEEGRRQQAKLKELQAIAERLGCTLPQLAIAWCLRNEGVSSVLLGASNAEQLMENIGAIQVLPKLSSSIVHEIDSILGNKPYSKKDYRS

[6] = molecular target: Voltage-gated potassium channel subunit beta-2 (Rattus norvegicus) (UniProt P62483); experiment: enhancers of rat Kvbeta2 NADPH turnover – biochemical, NADPH fluorescence, primary screen (AID 623;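 active = NADPH fluorescence slope more negative than the mean of all samples by about 3 SD, 99.7% confidence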;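 also: fluorescence intensity change per second fitted from 20 to 320 s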); conditions: Recombinant KvBeta, NADPH fluorescence decrease slope, 10 min; at 10 µM; stronger effect = lower value
[7] = molecular target: Alpha-2C adrenergic receptor (Homo sapiens) (UniProt P18825); experiment: compounds altering alpha2C-coupled GIRK flux – cell-based, HEK293 alpha2C/GIRK1/2, thallium flux, primary screen (AID 624;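 active = fluorescence slope after compound addition differing from the mean of all screened samples at 99.7% confidence, in either direction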;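 also: slope of fluorescence ratio to pre-addition baseline per second over 15 to 24 s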); conditions: thallium flux BTC fluorescence, at 10 µM, actives lie on both sides
Sequence of Alpha-2C adrenergic receptor (Homo sapiens) (P18825 whole entry, looked up): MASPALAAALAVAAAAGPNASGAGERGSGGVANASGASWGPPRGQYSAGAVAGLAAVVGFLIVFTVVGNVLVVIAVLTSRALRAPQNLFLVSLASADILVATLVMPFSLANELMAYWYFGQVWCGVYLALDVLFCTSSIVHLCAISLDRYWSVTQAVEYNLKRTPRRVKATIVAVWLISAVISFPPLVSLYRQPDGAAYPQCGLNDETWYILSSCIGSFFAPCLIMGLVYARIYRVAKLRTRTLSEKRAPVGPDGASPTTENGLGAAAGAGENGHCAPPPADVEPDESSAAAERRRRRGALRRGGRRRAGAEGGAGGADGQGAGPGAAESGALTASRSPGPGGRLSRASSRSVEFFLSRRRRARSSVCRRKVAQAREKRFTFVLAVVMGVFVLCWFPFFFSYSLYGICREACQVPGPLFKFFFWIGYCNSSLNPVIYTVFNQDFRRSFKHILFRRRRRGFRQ

[8] = inhibitors of larval lipid processing in zebrafish, primary screen, whole organism, PED6 fluorescence, gall bladder and intestine (AID 686); conditions: Zebrafish larvae PED6 lipid processing, fluorescence scoring; screened at 20 µM (by protocol);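 also: larvae 5 to 7 days old with five fish per well; signal comes from phospholipase A2 cleavage of quenched PED6 carried via bile; overnight exposure to compound and PED6 before scoring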
Summary of the method: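 Also added: quenched phospholipase substrate PED6, 100 nM final, ingested by larvae; System: zebrafish larvae, 5-7 d; Quantity: 5 larvae per well; Compound: 20 µM single dose; Schedule: overnight compound and PED6 incubation; Read-out: visual per-well fluorescence inhibition score; Measured by: By-eye fluorescence microscopy; Medium: E3.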

[9] = loss of swimming-algae plug formation – whole organism, Chlamydomonas reinhardtii, WT vs cilia-less mutant, absorbance, 96-well, primary screen (AID 463189;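 active = inhibition at or above 50% relative to wild type and mutant plate controls; inactive = inhibition below 50%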;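 also: 0% = wild type cc124 cells in DMSO and 100% = ciliumless bld1 mutant cells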); conditions: Chlamydomonas reinhardtii gravitaxis, OD600 absorbance, 2 days; at 10 µM; stronger effect = higher value
[10] = measured here: cell density z-score
[11] = measured here: nuclear c-Myc green intensity z-score
[12] = measured here: nuclear pErk red intensity z-score, stronger effect = higher value

Row | Structure (SMILES) | cell count [1] | inhibition [1] | inhibition [2] | nuclei count [2] [%] | z-score [3, 10] | z-score [3, 11] | z-score [3, 12] | inhibition [4] | fluorescence slope [5] | NADPH fluorescence slope [6] | slope [7] | outcome [8] | inhibition [9]
1 | COC(=O)C1=C(C)OC(N)=C(C#N)C1c1ccc(OC)c(OC)c1OC (stereo unspecified) | 401 | -10.3% (inactive) | -52.9% (inactive) | 104 | 0.861 | -0.767 | -0.967 | 26.5% (inactive) | -0.557 (inactive) | -8.1e-05 (inactive) | 0.00455 (inactive) | inactive | 42.2% (inactive)
2 | O=S(=O)(c1ccccc1)N1CCC(N2CCN(c3ccccc3)CC2)CC1 | 454 | -26.3% (inactive) | -98.2% (inactive) | 140 | -1.37 | -0.201 | -1.07 | -3.95% (inactive) | -0.326 (inactive) | 1.7e-05 (inactive) | 0.006 (inactive) | inactive | 1.95% (inactive)
3 | COc1ccccc1-n1c(=O)c2c3c(sc2n2c(SC)nnc12)CCC3 | 612 | -29% (inactive) | -100% (inactive) | 169 | -1.08 | -0.0482 | 1.7 | -0.608% (inactive) | -0.367 (inactive) | -5.4e-05 (inactive) | 0.00462 (inactive) | inactive | 16.5% (inactive)
4 | O=c1[nH]c(=O)n(Cc2ccco2)c2c1C(C(F)(F)F)(C(F)(F)F)N=C(c1ccco1)N2 | 505 | -2.5% (inactive) | -212% (inactive) | 132 | -0.683 | -0.978 | -0.242 | 1.75% (inactive) | -0.502 (inactive) | -5.4e-05 (inactive) | 0.00631 (inactive) | inactive | -4.12% (inactive)
5 | Cc1nnc2c(NC(C)C)nc3ccccc3n12 | 381 | -8.4% (inactive) | -63% (inactive) | 137 | 0.584 | -0.494 | -1.32 | 22.7% (inactive) | -0.382 (inactive) | -5.9e-05 (inactive) | 0.0077 (inactive) | inactive | 29.1% (inactive)
6 | CCOC(=O)c1[nH]c2ccc(OC)cc2c1C | 547 | -3.8% (inactive) | -0.1% (inactive) | 171 | -0.421 | -0.589 | 0.677 | -12.3% (inactive) | -0.361 (inactive) | -2.9e-05 (inactive) | 0.0043 (inactive) | inactive | 1.77% (inactive)
7 | Cc1cc(C)n(C(=O)CSc2nc3ccccc3o2)n1 | 551 | -6.6% (inactive) | -100% (inactive) | 138 | 0.355 | 0.587 | 0.0282 | 19.8% (inactive) | -0.488 (inactive) | -4.3e-05 (inactive) | 0.00455 (inactive) | inactive | 25.1% (inactive)
8 | Cc1c(/C(O)=C2/C(=O)C(=O)N(CCCN3CCOCC3)C2c2ccncc2)cnn1-c1ccccc1 (stereo unspecified) | 518 | 8.4% (inactive) | -181% (inactive) | 149 | 0.69 | 0.756 | -0.189 | 8.76% (inactive) | -0.552 (inactive) | -1.5e-05 (inactive) | 0.00511 (inactive) | inactive | 15.5% (inactive)
9 | CSc1nc2sc3c(c2c(=O)n1C1CCCCC1)CCN(C)C3 | 563 | 1.3% (inactive) | -69.6% (inactive) | 107 | 0.231 | 0.631 | -1.25 | 9.82% (inactive) | -0.375 (inactive) | -2.1e-06 (inactive) | 0.00516 (inactive) | inactive | -15.6% (inactive)
10 | Cn1c(NCC(O)c2ccccc2)nc2c1c(=O)n(Cc1ccc(Cl)c(Cl)c1)c(=O)n2C (stereo unspecified) | 669 | -6.1% (inactive) | -18.3% (inactive) | 162 | 0.306 | 0.44 | 1.81 | 6.04% (inactive) | -0.518 (inactive) | -3.6e-05 (inactive) | 0.00441 (inactive) | inactive | 75.1% (active)
11 | CCCOc1ccc(-c2nnc(N)s2)cc1 | 608 | -13.2% (inactive) | -31.6% (inactive) | 164 | 0.463 | 0.84 | -0.902 | -4.27% (inactive) | -0.403 (inactive) | -6.2e-05 (inactive) | 0.00732 (inactive) | inactive | -0.862% (inactive)
12 | C=CCOc1nc2c(c(=O)n(C)c(=O)n2C)n1Cc1ccc(Cl)cc1Cl | 555 | 1.8% (inactive) | -31.1% (inactive) | 103 | -0.56 | -0.295 | 0.979 | -6.48% (inactive) | -0.591 (inactive) | -4.9e-05 (inactive) | 0.00522 (inactive) | inactive | 4.68% (inactive)
13 | COC(=O)c1c(NC(=O)c2nn(C)cc2Cl)sc2c1CCCC2 | 650 | 4.5% (inactive) | -19.9% (inactive) | 179 | -0.637 | -1.15 | 1.29 | 2.46% (inactive) | -0.389 (inactive) | -3.5e-05 (inactive) | 0.00842 (inactive) | inactive | 23.3% (inactive)
14 | O=C(Cc1cscn1)c1ccc(O)cc1O | 564 | -6% (inactive) | -143% (inactive) | 147 | 1.34 | -0.975 | -0.882 | 11.9% (inactive) | -0.544 (inactive) | -5.6e-05 (inactive) | 0.00473 (inactive) | inactive | 8.71% (inactive)
15 | CC1CN(c2oc(-c3cccs3)nc2C#N)CC(C)O1 (stereo unspecified) | 437 | -13.6% (inactive) | -188% (inactive) | 178 | -0.465 | 0.306 | 0.34 | 0.671% (inactive) | -0.0506 (inactive) | 4e-07 (inactive) | 0.00683 (inactive) | inactive | 5.74% (inactive)
16 | O=C1C(=O)N(CCN2CCOCC2)C(c2ccccn2)/C1=C(/O)c1ccccc1 (stereo unspecified) | 382 | -4.7% (inactive) | -87.4% (inactive) | 107 | -0.264 | 0.535 | -1.2 | -0.159% (inactive) | -0.432 (inactive) | -1.4e-05 (inactive) | 0.00578 (inactive) | inactive | -11.4% (inactive)
17 | CCCOc1ccc(N2C(=O)CC(N(CCC)C(=O)CCC(=O)O)C2=O)cc1 (stereo unspecified) | 468 | -11.6% (inactive) | -161% (inactive) | 204 | -1.24 | -0.331 | -0.093 | 7.7% (inactive) | -0.384 (inactive) | -9.2e-06 (inactive) | 0.00456 (inactive) | inactive; toxic | 11.3% (inactive)
18 | CN1C(=O)c2ccc(N(C)C)cc2C1=O | 681 | -8.8% (inactive) | 17.3% (inactive) | 175 | 0.273 | -0.466 | -0.534 | 3.66% (inactive) | -0.479 (inactive) | -6.8e-05 (inactive) | 0.00498 (inactive) | inactive | 21.8% (inactive)
19 | Oc1ccc2c(c1)C1CCCC1(N1CCOCC1)O2 (stereo unspecified) | 414 | 0.7% (inactive) | -83.5% (inactive) | 128 | 0.996 | -0.205 | -1.79 | 3.42% (inactive) | -0.458 (inactive) | -0.000124 (inactive) | 0.005 (inactive) | inactive | -3.55% (inactive)
20 | CC1(C)Cc2c(sc3ncn4nnnc4c23)CO1 | 685 | -0.9% (inactive) | -182% (inactive) | 180 | 1.78 | -1.07 | 0.925 | 13.2% (inactive) | -0.522 (inactive) | -3.9e-05 (inactive) | 0.00539 (inactive) | inactive | 9.27% (inactive)
21 | COc1cccc2c(=O)c(SC(F)(F)C(F)C(F)(F)F)c(C)[nH]c12 (stereo unspecified) | 311 | -0.8% (inactive) | -14.2% (inactive) | 105 | 0.112 | 2.52 | -0.995 | -2.91% (inactive) | -0.393 (inactive) | -3e-05 (inactive) | 0.00581 (inactive) | inactive | -12.2% (inactive)
22 | COC(=O)CSc1nc(N)c2c3c(sc2n1)CCCC3 | 627 | -10.6% (inactive) | -9.7% (inactive) | 172 | -2.1 | 0.19 | 1.1 | 4.37% (inactive) | -0.355 (inactive) | -6.3e-05 (inactive) | 0.00567 (inactive) | inactive | -6.63% (inactive)
23 | CCOC(=O)CNS(=O)(=O)c1cc(-c2nn(C)c(=O)c3ccccc23)ccc1C | 560 | -1.9% (inactive) | 45.7% (inactive) | 144 | 1.99 | -1.09 | -0.809 | 8.76% (inactive) | -0.385 (inactive) | -1.9e-05 (inactive) | 0.00449 (inactive) | inactive | -1.44% (inactive)
24 | CCOC(=O)C1=C(C(C)=O)C(c2cccnc2)C(C#N)=C(N)O1 (stereo unspecified) | 548 | -5.1% (inactive) | -109% (inactive) | 228 | 0.844 | -1.11 | -0.0919 | 6.04% (inactive) | -0.369 (inactive) | -1e-05 (inactive) | 0.00521 (inactive) | inactive | 12.1% (inactive)
25 | COCCCn1c2nc3ccccc3nc2c2c(=O)n(CC3CCCO3)cnc21 (stereo unspecified) | 561 | -24.2% (inactive) | -93.6% (inactive) | 148 | 0.117 | -0.113 | -0.0537 | 2.92% (inactive) | -0.368 (inactive) | -1.9e-05 (inactive) | 0.00353 (inactive) | inactive | 9.15% (inactive)
26 | CC(C)(C)NCC(=O)c1c[nH]c2ccccc12 | 535 | -1.7% (inactive) | -49.5% (inactive) | 146 | -0.736 | 1.42 | -0.666 | -1.75% (inactive) | -0.35 (inactive) | 5.2e-06 (inactive) | 0.00435 (inactive) | inactive | -1.18% (inactive)
27 | c1ccc(C2Nc3ccccc3-c3nc4ccccc4n32)nc1 (stereo unspecified) | 467 | 5.5% (inactive) | -27.5% (inactive) | 101 | -0.673 | 0.738 | -0.0231 | 12.3% (inactive) | -0.495 (inactive) | -1.1e-05 (inactive) | 0.00682 (inactive) | inactive | -35.3% (inactive)
